Hits are enriched below; roughly 2.6% of the tested compounds scored in any of these assays.
NR2E3 ag-1: human photoreceptor-specific nuclear receptor agonism | inhibition of corepressor binding, % at 3.98 µM | CHO-S Gal4-NCOR/VP16-NR2E3 two-hybrid, luciferase | hit rate 0.35% among 360,000;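 active = inhibition above the mean of all tested compounds plus 3 SD, cut at about 70% in these data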;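 note: 0% = DMSO with NR2E3 transfected cells and 100% = cells lacking NR2E3 construct; higher means lower luciferase signal from less NR2E3 corepressor binding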
NR1D1 modulator: modulates human Rev-erb alpha binding to DNA; P20393; AID 1259318; activity, % at 10 µM; Rev-erbα–FITC-DNA binding, fluorescence polarization, 90 min; hit rate 0.79% among 370,000;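 active = activity above about 14%, limit read from the data; passing the limit was not always enough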;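 note: 0% = DMSO wells with 35 nM protein and 100% = DMSO wells with 750 nM protein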
Target sequence (P20393 whole entry, looked up): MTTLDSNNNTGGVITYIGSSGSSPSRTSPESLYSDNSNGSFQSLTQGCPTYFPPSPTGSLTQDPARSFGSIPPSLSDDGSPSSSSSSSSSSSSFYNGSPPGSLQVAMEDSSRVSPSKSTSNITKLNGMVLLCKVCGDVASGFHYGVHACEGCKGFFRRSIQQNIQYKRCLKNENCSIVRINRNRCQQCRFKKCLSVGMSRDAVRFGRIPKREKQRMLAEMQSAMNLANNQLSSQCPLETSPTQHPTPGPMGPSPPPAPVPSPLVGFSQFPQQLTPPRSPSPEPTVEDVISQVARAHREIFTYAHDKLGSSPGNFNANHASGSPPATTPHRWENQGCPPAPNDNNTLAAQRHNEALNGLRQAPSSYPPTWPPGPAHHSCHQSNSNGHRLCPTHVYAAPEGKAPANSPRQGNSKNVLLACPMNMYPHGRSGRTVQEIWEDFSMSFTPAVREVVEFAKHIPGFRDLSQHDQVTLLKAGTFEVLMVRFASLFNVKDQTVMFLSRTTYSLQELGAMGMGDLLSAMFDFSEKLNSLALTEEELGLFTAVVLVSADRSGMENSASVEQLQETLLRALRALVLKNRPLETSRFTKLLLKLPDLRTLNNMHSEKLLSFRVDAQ
rCAG binder: r(CAG) repeat RNA binding; TO-PRO-1 dye displacement fluorescence; inhibition, % at 3 µM; hit rate 1.3% among 370,000; AID 651821;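 active = inhibition above the plate cutoff, the mean of all test compounds on that plate plus 3 SD, cut at about 35% in these data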;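 note: 0% = DMSO alone and 100% = 100 µM mitoxantrone as full dye displacement; higher means more dye released from RNA so lower well fluorescence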
PG9 Ab binder: binds the HIV-1 gp120 antibody PG9 | TR-FRET gp120-PG9 antibody binding | inhibition, % at 6.7 µM | hit rate 0.43% among 360,000 | AID 624416; in the data active = inhibition above about 8.5%
NR2E3 ag-2: NR2E3 (human) agonism | Q9Y5X4 | GST-NR2E3/biotin-RetCOR TR-FRET, 1536-well | inhibition of corepressor binding, % at 4.78 µM | hit rate 0.12% among 320,000;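 active = percent inhibition above the cutoff of mean plus 3 SD of all tested compounds, set per screening campaign, cut at about 20% in these data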;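 note: 0% = DMSO wells and 100% = biotin wells as full block of FRET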
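Material: NR2E3–RetCOR corepressor complex / Amount: 1.35 nM GST-NR2E3 / Medium: Tris pH 7.5 / Compound: single nominal compound dose of 4.8 µM / Incubation: 5 h at 4 °C / Technique: TR-FRET, Eu(K)-anti-GST donor, streptavidin-D2 acceptor, ex 340, em 617/671 nm / Read-out basis: percent loss of FRET ratio relative to control wells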
Rev-erbA confirm: confirmation of modulators of human Rev-erb alpha DNA binding | activation, % at 25 µM | shares compounds with NR1D1 modulator | hit rate 61% among 3,000 | Rev-erb alpha FITC-DNA binding, fluorescence polarization, 90 min;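 active = activation at or above a set limit, or at least 3 SD above the negative control mean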;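 note: 0% = 35 nM protein with DMSO and 100% = 750 nM protein high control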
RORg DNA counter: RORgamma DNA-binding activity, dose-response counter-screen | shares compounds with NR1D1 modulator | purified RORgamma protein-FITC-DNA binding, fluorescence polarization | IC50, µM | hit rate 8% among 910;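 active = Compounds whose fitted half-maximal concentration for disrupting protein-DNA binding is below 10 micromolar; the record names Rev-erb in its text, so the target is in doubt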
Active calls of the source: *; i = inactive; nt = no result given; ! = not active in a repeat.

SMILES	NR2E3 ag-1	NR1D1 modulator	rCAG binder	PG9 Ab binder	NR2E3 ag-2	Rev-erbA confirm	others
COc1ccccc1N(C(=O)c1snc(C(N)=O)c1N)C(C(=O)NC1CCCC1)c1ccc(N(C)C)cc1 (stereo not given)	-29.5	36.2*	0.4	-1.7	0.3	10.4
CCOc1cc(/C=C2\NC(=O)NC2=O)cc([N+](=O)[O-])c1O	12.4	19.3*	7.1	-33.7	-24.6	-2.2
COc1ccc(CN(Cc2cc3cc(OC)c(OC)cc3[nH]c2=O)C(=O)NC2CCCCC2)cc1	-0.9	50.5*	5.0	-0.7	-0.7	77.8*	RORg DNA counter=>40
COc1ccc(CCn2c(O)c(C=Nc3cccc(F)c3)c(=O)[nH]c2=O)cc1OC	-18.1	38.5*	4.7	2.6	-1.9	1.0
Cc1nc(NCCc2ccc(Cl)cc2)c2nnn(Cc3ccccc3)c2n1	-18.9	40.0*	-0.8	-0.7	-0.5	35.1*	RORg DNA counter=i
COc1ccc(N2CCN(C(=O)c3ccc(Cn4c(=S)[nH]c5ccc(N6CCOCC6)cc5c4=O)cc3)CC2)cc1	-44.2	41.6*	4.2	0.3	-2.5	11.9
Cc1ccccc1NC(=O)NCCCCc1ccccc1	-5.7	-1.3	-5.3	-0.7	0.1	nt
COCCNc1ncnc2c1ncn2[C@H]1CN(Cc2ccncc2)C[C@@H](CO)O1	-2.9	-2.9	0.8	0.8	nt	nt
O=C(N/N=C/C=C/c1ccco1)c1ccncc1	-7.3	2.4	8.2	-4.5	-3.0	nt
CCCCNc1c2c3c(cccc3n(C)c1=O)C(=O)c1ccccc1-2	-15.7	nt	nt	nt	-1.3	nt
CC(=O)Nc1ccc(S(=O)(=O)N2C(=O)c3cccc4cccc2c34)cc1	nt	32.6*	-1.0	-2.3	-0.4	3.1
Cc1cn([C@H]2C[C@H](O)[C@@H](CCC(=O)NCC3CCCO3)O2)c(=O)[nH]c1=O (stereo not given in full)	-1.0	-1.8	3.2	-0.1	nt	nt
O=C(Nc1c(C(=O)Nc2cccc(F)c2)oc2ccccc12)c1ccc2c(c1)OCO2	-13.8	51.1*	-0.6	0.2	3.1	16.6
COc1ccc(/C=C2\C(=O)N(c3c(Cl)cc(Cl)cc3Cl)N=C2NC(=O)c2cccc([N+](=O)[O-])c2)cc1	-14.6	nt	nt	nt	3.9	nt
CCOC(=O)c1cc2sc(C)cc2n1CC(=O)N1CCc2ccccc21	-14.4	21.8*	-0.9	-0.5	-1.6	24.1*
Cc1ccc(-n2c(SCC(=O)Nc3ccc(OCc4ccccc4)cc3)nnc2-c2ccccc2)cc1	nt	-2.7	7.0	nt	nt	nt
CC(C)CC(=O)N[C@H](C(=O)NC(C(=O)NC(CC(C)C)[C@@H](O)CC(=O)N[C@@H](C)C(=O)N[C@@H](CC(C)C)[C@@H](O)CC(=O)O)C(C)C)C(C)C (stereo not given in full)	nt	-2.3	nt	nt	nt	nt
O=C(CCn1c(=S)[nH]c2cc3c(cc2c1=O)OCO3)NCCc1ccccc1Cl	12.2	23.2*	-1.5	-0.9	nt	13.3*
O=C(O)c1ccccc1C(=O)N(Cc1ccccc1)Cc1ccccc1	9.8	-1.4	4.8	1.8	0.7	nt
CCOc1cccc(-c2nnc3sc(-c4cccs4)nn23)c1	-7.0	29.3*	1.6	1.0	-3.4	20.0*
Oc1ccccc1-c1nc(N2CCCC2)c2ccccc2n1	-3.5	134.3*	2.2	-2.0	1.0	69.4*	RORg DNA counter=6.92*
O=C(COc1ccc([N+](=O)[O-])cc1)Nc1cccc2nsnc12	-15.3	24.1*	1.7	-3.1	3.9	21.7*
O=C(CCCn1c(=S)[nH]c2ccccc2c1=O)N1CCN(c2cccc(Cl)c2)CC1	2.1	26.1*	0.5	3.0	0.6	56.8*
CCCCCCc1nc2nc(Cl)c(Cl)nc2[nH]1	-1.9	21.7*	0.4	-1.8	nt	-2.3
CN1C(=O)c2cccc(NCCCN3C(=O)c4ccccc4C3=O)c2C1=O	-2.2	46.2*	-6.4	-1.0	2.9	19.1*
SMILES	NR2E3 ag-1	NR1D1 modulator	rCAG binder	PG9 Ab binder	NR2E3 ag-2	Rev-erbA confirm	others
COC(=O)c1c(NC(=O)c2ccc(Br)s2)sc2c1CCC2	5.6	25.5*	11.9	-1.6	9.3	28.1*
N#C/C(=C\c1ccc(N2CCOCC2)o1)C(=O)Nc1ccc(O)cc1	-45.6	43.7*	-87.8	-25.9	-16.1	27.2*
NC(=O)c1cc([N+](=O)[O-])ccc1NCc1cccc(N)c1	9.9	0.0	1.8	0.6	1.0	nt
C[C@@H]1CN([C@H](C)CO)C(=O)CCCn2cc(nn2)CO[C@H]1CN(C)C(=O)Cc1ccccc1	-2.9	0.7	0.0	-0.7	nt	nt
O=C(Nc1ccc2nn(-c3ccccc3)nc2c1)c1ccc2c(c1)OCO2	2.3	23.2*	1.3	-19.2	-13.4	27.9*
CCOc1cc(N2CCOCC2)c(OCC)cc1NC(=O)c1[nH]c(C)c(C(C)=O)c1C	-4.7	-8.3	1.1	-1.1	1.7	nt
CCOC(=O)c1nn(-c2ccccc2)c(=O)cc1SC1CCCCC1	-6.4	28.6*	-3.9	0.9	-0.9	25.7*
CCOc1ccc(NC(=O)Nc2cc(OCC(F)(F)F)cc(OCC(F)(F)F)c2)cc1	5.4	6.0	6.5	-4.2	0.0	nt
C[C@@H]1ON(C)[C@H]2C[C@H]3c4cc(-c5ccccc5)ccc4CCN3C[C@@H]12	nt	11.4	7.8	-0.3	nt	nt
COc1ccc(Cn2ccc3ccc(-c4ccc5ccn(C(=O)c6ccc(C)cc6)c5c4)cc32)cc1	nt	37.3*	10.8	nt	nt	45.0*	RORg DNA counter=>40
O=c1c2cnn(-c3ccccc3)c2nc(-c2cccs2)n1-c1ccc(Cl)cc1	-6.3	22.6*	8.3	0.3	0.8	10.0
COc1ccc(/C=C/c2ccc3c(Br)ccc(O)c3n2)cc1	-18.0	-2.1	15.8	1.1	-0.5	nt
CCCNC(=O)/C(C#N)=C1\N=C(NC(=O)c2cccs2)c2ccccc21	-31.1	30.2*	0.9	-1.9	0.0	21.5*
CCCCCC(=O)N1C[C@H](O)[C@@H](n2cc(C3CC3)nn2)C[C@@H]1c1ccc(Cl)cc1	-11.4	-4.0	2.9	-1.0	nt	nt
NC(=O)COc1ccc(/C=N\NC(=O)c2ccc(-c3ccccc3)cc2)cc1	-4.2	35.1*	-0.4	1.9	0.2	20.5*
Nc1ncc2c(n1)-c1cc(Cl)ccc1SC2	18.2	34.3*	8.8	1.6	9.2	-1.5
O=C1CCN(S(=O)(=O)c2ccccc2)CCN1CCOCc1ccc(C(F)(F)F)cc1	35.9	2.3	-7.9	-0.8	0.7	nt
CCn1c(SCC(=O)Nc2ccc(-c3nc4ccc(C)cc4s3)cc2)nnc1-c1ccccc1	nt	nt	nt	nt	-19.5	nt
CC[n+]1c(/C=C/c2c[nH]c3ccccc23)ccc2cc(C)ccc21	nt	125.7*	-175.0	-13.6	nt	101.8*	RORg DNA counter=>40
Cc1cccn2c(=O)nc(SCC(=O)N3N=C(c4cccs4)CC3c3ccc(F)cc3)nc12 (stereo not given)	19.5	6.8	4.4	1.8	nt	nt
